# HCT116 bCat-KO = beta-catenin-lacking colon tumor cell growth suppression; HCT116 beta-catenin knockout viability, CellTiter-Glo, 60 h; hits give low values; viability, % at 10 µM; actives 1.5% (n = 140,000);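 active = viability at or under a set limit, the compound median less 4 SD, cut at about 6% in these data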;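 note: 0% = Hyamine 1622 control at 20 µM and 100% = untreated cell control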
# PTEN del growth = suppresses growth of cells with PTEN deletion; HCT116 PTEN-null viability, CellTiter-Glo, 60 h; hits give low values; viability, % at 10 µM; actives 1.2% (n = 140,000);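 active = viability at or below a set limit, 4 SD under the median of all tested compounds, cut at about 3.7% in these data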;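 note: PTEN knockout HCT116 line with beta catenin targeted HCT116 as companion control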
# Fibroblast inh = blocks proliferation of human lung fibroblasts; LL 47 human lung fibroblast viability, ATP luminescence; hits give low values; viability, % at 10 µM; actives 1.1% (n = 85,000); AID 719;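 active = viability at or below 50% in the single dose screen; inactive = viability above 50%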;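 note: compound exposure lasted 72 h before the ATP readout; 100% = median luminescence of untreated cell-only wells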
#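 Assay system: human lung fibroblast line LL 47, low passage. Input: 1,150 fibroblasts seeded per well. Times: overnight cell rest, 72 h compound treatment at 37 °C. Evaluation: % viability of median cell-only signal. Technique: luminescent ATP detection, CellTiter-Glo. Control set: cell-only wells, no compound.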
# H69AR growth 86K = blocks growth of human H69AR lung tumor cells; H69AR lung tumor viability, ATP luminescence, 72 h; hits give low values; viability, % at 10 µM; actives 6% (n = 85,000);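 active = viability at or below 40%; inactive = viability above 40%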;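 note: multidrug resistant small cell line overexpressing MRP-1 efflux transporter; 100% = mean luminescence of untreated control wells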
# HUVEC inhibit = blocks proliferation of human endothelial cells | viability, % at 10 µM (by protocol) | HUVEC proliferation, CellTiter-Glo luminescence, 72 h; hits give low values | AID 648 | actives 1.1% (n = 86,000);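 active = viability at or below 30%; inactive = viability above 30%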;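 note: 100% = median luminescence of DMSO-only cell control wells on each plate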
# The depositor's hits bear a star; / = no result given. Many of the other results were omitted from the sample, so hits are more common in it than they were.
SMILES,HCT116 bCat-KO,PTEN del growth,Fibroblast inh,H69AR growth 86K,HUVEC inhibit
Cc1nc2c(c(=O)n1CCC1=CCCCC1)c1nc3ccccc3nc1n2/N=C/c1ccccc1,96.8,80.5,109.0,83.5,96.5
COC(C)(C)[C@H](O)COc1c2ccoc2cc2oc(=O)ccc12,0.6*,0.7*,/,/,/
COC(=O)c1ccc2c(=O)n(CC3CCCO3)c(SCC(=O)Nc3ccccc3Cl)nc2c1 (centres undefined),2.5*,2.2*,80.2,8.2*,46.9
CN(Cc1cn(C)c2ccccc12)C(=S)Nc1cc(F)cc(F)c1,89.5,77.4,/,/,/
CC(C)Cc1nc2sc3c(=O)n(N)cnc3c2c2c1COC(C)(C)C2,92.1,89.8,/,/,/
O=C(c1ccc(Cn2cc(Cl)cn2)cc1)N1CCN(c2ccccc2)CC1,84.5,88.9,100.3,68.8,99.0
CCOc1ccc(NS(=O)(=O)c2ccc(NS(=O)(=O)c3ccccc3)cc2)cc1,90.2,92.9,92.6,62.7,83.5
O=C(N/N=C\c1ccc(CNS(=O)(=O)c2ccccc2)o1)C(=O)Nc1ccc(F)cc1,81.5,86.4,/,/,/
CCn1c2ccccc2c2cc(/C=N/n3cnnc3)ccc21,90.7,77.9,80.0,74.0,109.2
Cc1sc(-c2ccncc2)nc1OC(=O)c1ccccc1,92.5,94.9,98.0,96.4,93.8
CCOc1ccc(-c2c(=O)n(OCc3ccc([N+](=O)[O-])cc3)c3ccccc3[n+]2[O-])cc1,62.7,50.5,/,/,/
Nc1nc(SCc2ccc(Cl)cc2Cl)nc2nc3c(cc12)CCCC3,31.2,14.1,/,/,/
CC(SCC(=O)NC(C)C1CC2CCC1C2)C(=O)O (centres undefined),97.5,104.4,/,/,/
COc1ccc(OC)c(S(=O)(=O)N2CCC(C(=O)N3CCc4ccccc4C3)CC2)c1,91.5,86.4,97.1,35.8*,86.0
Clc1ccc(Cn2ncc3c(NCc4ccco4)ncnc32)c(Cl)c1,22.7,18.1,/,26.1*,50.8
CCOC(=O)c1c(N/N=C/c2ccncc2)n[nH]c1C,102.4,101.8,/,/,/
COC(=O)c1[nH]c2ccccc2c1NC(=O)CN1CCN(C(=O)c2ccco2)CC1,91.8,92.8,95.1,18.3*,95.2
O=C(CCN1C(=O)c2ccccc2C1=O)Nc1sc2c(c1C(=O)NCc1ccco1)CCCC2,106.5,101.4,104.0,57.9,81.4
O=C(NC1CCS(=O)(=O)C1)c1c(NC(=O)C2COc3ccccc3O2)sc2c1CCCC2 (centres undefined),12.8,16.1,102.2,22.9*,85.1
COc1ccc(NC(=O)CCCn2c(=O)c3sccc3n(Cc3ccccc3C)c2=O)cc1,81.5,95.3,/,/,/
O=C(Oc1oc(-c2ccco2)nc1C=Nc1ccccc1)c1ccco1,101.2,94.6,85.8,38.8*,87.1
Cc1ccc(-n2nnnc2-c2ccco2)cc1,97.7,96.9,95.6,94.8,95.9
COc1ccc(NC(=O)Nc2nnc(N3CCC(C)CC3)s2)cc1OC,98.1,89.8,94.1,37.5*,82.6
Cn1c(CSCc2ccccc2)n[nH]c1=S,95.9,107.2,/,/,/
Cc1ccccc1OCC(=O)O/N=C(\N)Cc1ccc(Cl)cc1,81.1,98.4,108.8,104.2,99.2
SMILES,HCT116 bCat-KO,PTEN del growth,Fibroblast inh,H69AR growth 86K,HUVEC inhibit
Cc1ccc(Nc2nc(N)nc(CN3CCN(Cc4ccc5c(c4)OCO5)CC3)n2)cc1Cl,0.9*,1.5*,84.7,14.0*,65.6
COC(=O)Cn1c(=O)c2c(nc3n2CC(C)CN3c2ccc(C)c(C)c2)n(C)c1=O (centres undefined),/,/,95.6,84.7,83.6
COc1cccc(C(=O)Nc2nnc(-c3cccs3)o2)c1,44.1,45.3,86.6,74.4,67.8
N/C(=N\OC(=O)CSc1ccccc1)c1ccc([N+](=O)[O-])cc1,93.9,104.3,/,/,/
CCONC(=O)Nc1ccccc1,97.3,94.7,/,/,/
CCCc1cc2c(OC(=O)CC)c(-c3ccc(C(=O)OCC)o3)c(=O)oc2cc1OC,92.4,92.2,/,/,/
O=C(CCSc1ccc(Cl)cc1)N1CCCCCC1,100.8,98.5,/,/,/
O=C(c1cnn2c1NC(c1ccc(Br)cc1)CC2C(F)(F)F)N1CCN(C23CC4CC(CC(C4)C2)C3)CC1 (centres undefined),47.1,45.5,93.1,87.5,89.1
Clc1ccc(C2C3=C(Nc4ncnn42)c2ccccc2CC3)cc1 (centres undefined),39.4,37.9,84.7,13.4*,51.1
c1ccc(-c2nnc3sc(-c4cc5ccccc5o4)nn23)cc1,99.5,108.3,111.4,31.8*,64.6
CC(C)(C)S(=O)(=O)c1nc2ccccc2s1,91.5,95.7,98.5,79.4,90.4
c1ccc(/N=C2\N=C(Nc3ccccn3)c3ccccc32)nc1,/,/,53.5,1.0*,2.4*
COc1cccc(N(C(=O)c2ccco2)c2nc(-c3sc(NC(=O)c4ccco4)nc3C)cs2)c1,3.8*,5.7,/,/,/
CCCCCN(C(=O)NC(=O)Nc1ccccc1C)S(=O)(=O)c1ccccc1,77.3,73.2,/,/,/
Cc1cc(=O)oc2c(C(=O)/C=C\c3cccs3)c(O)ccc12,50.3,60.1,/,/,/
CCOC(=O)N1CCN(C(=O)c2cc(-c3ccc(OCC)cc3)nc3ccccc23)CC1,17.8,15.0,52.8,15.6*,47.9
COc1cccc(C2C3=C(CC(C)(C)CC3=O)Nc3cc4c(cc32)OCO4)c1 (centres undefined),94.5,94.1,94.0,32.2*,77.8
COC(=O)c1ccc(/C=C(\C#N)C(=O)NC(C)c2ccccc2)cc1 (centres undefined),3.7*,1.6*,/,/,/
Cc1cc(C)c(S(=O)(=O)N2CCCOC2CNC(=O)C(=O)NCc2ccncc2)c(C)c1 (centres undefined),100.8,94.6,/,/,/
Cc1cc(NCCCN2CCOCC2)n2nc(C)c(-c3ccccc3)c2n1,67.4,80.0,100.2,22.2*,94.2
COc1ccc(N(C(=O)c2ccco2)S(=O)(=O)c2cc(Cl)c(Cl)cc2Cl)cc1,42.6,33.5,97.0,19.9*,68.5
CC(C)(C)S(=O)(=O)c1cnc2c(-c3ccc(F)cc3)cnn2c1N,59.2,63.2,/,/,/
CCOc1cc(CNCCO)cc(Br)c1OCc1ccc(Cl)cc1,1.7*,1.2*,/,/,/
COc1cccc(-n2nnnc2S(C)(=O)=O)c1,11.7,1.3*,46.6*,1.1*,45.0
Cc1cc(NC(=O)CSc2nc3cc4c(cc3c(=O)n2CCc2ccccc2)OCO4)no1,43.8,58.9,67.6,10.4*,15.6*
SMILES,HCT116 bCat-KO,PTEN del growth,Fibroblast inh,H69AR growth 86K,HUVEC inhibit
Cc1ccc(NC(=O)COC(=O)c2cc(C)nc3ccccc23)c([N+](=O)[O-])c1,61.1,63.0,/,/,/
C/C(=N\NC(=O)c1c(Cl)cnn1C)c1ccc(NC(=O)c2ccncc2)cc1,95.0,94.8,/,/,/
Cc1nc(NC(=O)CSc2nc3cccnc3n2C2CCCCC2)sc1C,90.1,68.0,14.0*,28.9*,52.0
Cc1nc(N2CCN(Cc3nc4ccccc4[nH]3)CC2)c2oc3ccccc3c2n1,47.3,42.6,87.9,36.3*,72.0
CCN1CCN(c2ncc3c(n2)CC(c2cc(OC)c(OC)c(OC)c2)CC3=O)CC1 (centres undefined),15.2,18.3,50.9,17.2*,51.1
COc1cc(OC)cc(C(=O)Nc2cc(NC(=O)c3ccco3)ccc2OC)c1,89.6,87.7,93.8,36.7*,83.5

# Assay outcomes as filed in PubChem.
